Lung fibro prol: blocks proliferation of human lung fibroblasts. 85,000 compounds, 1.1% hits. LL 47 human lung fibroblast viability, ATP luminescence; stronger effect = lower value. viability, % at 10 µM. AID 719;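 active = viability at or below 50% in the single dose screen; inactive = viability above 50%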;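 also: compound exposure lasted 72 h before the ATP readout; 100% = median luminescence of untreated cell-only wells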
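Times – overnight cell rest, 72 h compound treatment at 37 °C · Test system – human lung fibroblast line LL 47, low passage · Amount – 1,150 cells in each well · Controls – cell-only wells, no compound · Doses – 0.1% DMSO in all compound wells · Measured by – CellTiter-Glo luminescence · Buffer or medium – IMEM plus 15% FBS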
PTEN del growth: PTEN-deleted cell growth suppression; HCT116 PTEN-null viability, CellTiter-Glo, 60 h; stronger effect = lower value; viability, % at 10 µM; 140,000 compounds, 1.2% hits;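 active = viability at or below a set limit, 4 SD under the median of all tested compounds, cut at about 3.7% in these data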;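 also: PTEN knockout HCT116 line with beta catenin targeted HCT116 as companion control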
bCat KO growth: beta-catenin-lacking colon tumor cell growth suppression; 140,000 compounds, 1.5% hits; viability, % at 10 µM; HCT116 beta-catenin knockout viability, CellTiter-Glo, 60 h; stronger effect = lower value;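 active = viability at or under a set limit, the compound median less 4 SD, cut at about 6% in these data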;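 also: 0% = Hyamine 1622 control at 20 µM and 100% = untreated cell control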
HUVEC inhibit: blocks proliferation of human endothelial cells. HUVEC proliferation, CellTiter-Glo luminescence, 72 h; stronger effect = lower value. viability, % at 10 µM (by protocol). AID 648. 86,000 compounds, 1.1% hits;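 active = viability at or below 30%; inactive = viability above 30%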;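 also: 100% = median luminescence of DMSO-only cell control wells on each plate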
H69AR growth 86K: blocks growth of human H69AR lung tumor cells. 85,000 compounds, 6% hits. H69AR lung tumor viability, ATP luminescence, 72 h; stronger effect = lower value. viability, % at 10 µM;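 active = viability at or below 40%; inactive = viability above 40%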;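 also: multidrug resistant small cell line overexpressing MRP-1 efflux transporter; 100% = mean luminescence of untreated control wells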
* = called active by the depositor; . = no result shown. Many of the other results were omitted from the sample, so hits are more common in it than they were.

SMILES	Lung fibro prol	PTEN del growth	bCat KO growth	HUVEC inhibit	H69AR growth 86K
Cc1c(C(=O)Nc2nccs2)sc2nc(-c3cccs3)cc(C(F)(F)F)c12	67.9	2.2*	1.8*	44.5	36.0*
Cc1ccc(S(=O)(=O)Cn2nnnc2C(C)N2CCN(C(=O)c3ccco3)CC2)cc1 (stereo not drawn)	98.7	85.1	98.9	105.9	91.9
Cc1ccc(-c2nnn(CC(=O)N(CC(=O)NC3CCCC3)c3cnc4ccccc4c3)n2)o1	99.8	89.7	90.4	98.2	76.5
CCN1C/C(=C/c2ccc(N3CCOCC3)cc2)C(=O)/C(=C/c2ccc(N3CCOCC3)cc2)C1	.	1.9*	2.2*	.	.
CC1=C(C(=O)OCc2ccc3c(c2)OCO3)C(c2ccccc2)NC(=O)N1 (stereo not drawn)	82.3	22.9	23.9	25.6*	22.5*
CCOc1ccc2nc(NCCNC(=O)Nc3ccccc3)c(C#N)cc2c1	102.4	88.2	94.7	72.9	28.1*
Cc1cc(NC(=O)c2ccc3nc(-c4ccccc4)c(-c4ccccc4)nc3c2)no1	17.6*	51.1	50.9	48.7	16.2*
CCCCNC(=O)c1cc2c(-c3ccc(Cl)cc3)nn(C)c2s1	62.2	91.2	90.9	75.4	36.4*
CCC(Oc1ccccc1)C(=O)Nc1ccc(S(=O)(=O)NCC2CCCO2)cc1 (stereo not drawn)	102.2	79.5	67.4	97.4	80.7
Nc1cccnc1Sc1cc(Cl)c(Cl)cc1Cl	.	83.0	89.5	.	.
NC1=CC(=O)c2cccc3cccc1c23	83.6	.	.	69.0	57.5
CCc1cccc(CC)c1NC(=O)COC(=O)c1cccc(S(=O)(=O)N2CCc3ccccc3C2)c1	.	68.7	72.2	.	.
CN1CCc2c(C#N)c(N3CCCCC3)nc(NCc3ccccc3)c2C1	67.4	1.4*	1.0*	10.7*	3.4*
COC(=O)c1ccc(C(=O)Nc2ccc(N)cc2N)cc1	101.0	96.1	91.2	97.6	1.9*
COC(=O)Cc1cc(=O)[nH]c(/N=C(/NC(=O)c2ccccc2)Nc2ccccc2C)n1	94.7	.	.	67.8	82.3
COc1ccc(Cl)cc1NC(=O)NC(C)c1ccncc1 (stereo not drawn)	100.9	71.8	80.5	87.1	51.9
COc1ccc(OC)c(NS(=O)(=O)c2ccc(NC(C)=O)cc2)c1	92.8	66.8	76.4	90.9	34.0*
Cc1sc(=NC(=O)c2ccco2)n(C)c1-c1ccc(Cl)cc1	.	92.4	91.0	.	.
N=c1c2c3c(sc2ncn1CCN1CCOCC1)CCCCC3	93.2	98.4	100.7	90.2	65.5
COc1cc(OC)c2nc(C)c3c(c2c1)N(c1ccc(O)cc1)CC3	.	4.9	4.5*	.	.
CCOC(=O)N1CCN(c2c(NCc3ccc(Cl)cc3)c(=O)c2=O)CC1	52.3	15.9	13.7	51.9	41.1
COc1cc2nc(CN(C)Cc3nc4ccccc4c(=O)[nH]3)[nH]c(=O)c2cc1OC	.	91.2	103.1	.	.
COc1ccc(-n2c(Cc3cccn3C)nnc2SCC(=O)Nc2cccc(OC)c2)cc1	94.8	82.6	97.0	92.7	36.9*
COc1coc(C(O)CN)cc1=O (stereo not drawn)	.	99.7	95.9	.	.
c1ccc(Nc2nc(-c3ccncc3)nc3ccccc23)cc1	.	88.8	91.3	.	.
SMILES	Lung fibro prol	PTEN del growth	bCat KO growth	HUVEC inhibit	H69AR growth 86K
COc1ccc2nc(Sc3c([N+](=O)[O-])nc(C)n3Cc3ccccc3)[nH]c2c1	.	1.7*	4.6*	.	.
COc1cc(-c2nc3ccccn3c2NCC2CCCO2)ccc1O (stereo not drawn)	89.5	76.1	88.5	88.3	26.8*
Cc1nn(Cc2ccc(Cl)cc2)c2sc(C(=O)OCC(N)=O)cc12	97.7	87.8	90.6	97.8	86.3
COc1ccc(OC)c(S(=O)(=O)Nc2ccc(Oc3ccccc3)cc2)c1	91.6	71.5	85.3	90.6	94.4
CC(C)Oc1cccc(-c2cc(C(=O)N3CCN(S(C)(=O)=O)CC3)c3ccccc3n2)c1	96.6	77.9	87.9	88.7	24.1*
Cc1cc(=O)[nH]c(N=N/C(=N/Nc2ccccc2C)c2ccccc2)n1	24.4*	3.6*	6.6	11.8*	25.9*
O=C(/C=C/c1ccccc1)NC(NC(=S)Nc1cccc(Cl)c1)C(Cl)(Cl)Cl (stereo not drawn)	.	2.9*	10.0	.	.
Cc1[nH]n2c(=O)cc(-c3ccc([N+](=O)[O-])cc3)nc2c1-c1ccccc1	53.3	.	.	8.6*	14.9*
Cc1ccc2nc(-c3ccc(O)cc3)c(Nc3ccc4c(c3)OCCO4)n2c1	95.8	73.3	73.4	79.7	64.4
Cc1ccc(CNc2cc(-c3nn4c(C)nnc4s3)ccc2C)s1	62.4	98.4	91.5	36.3	58.6
CCCCCCc1cc2cc(-c3nnc(-c4ccccc4O)o3)c(=O)oc2cc1O	.	0.7*	0.7*	.	.
COc1ccc2[nH]c(=O)c(CN(Cc3cccs3)Cc3nnnn3Cc3ccccc3)cc2c1	97.1	61.2	85.0	82.8	32.8*
O=C(CSc1ccccc1)Nc1ccc(-c2nc3ccccc3[nH]2)cc1	.	71.2	79.7	.	.
Cc1ccc(C2CC(=O)Nc3cc4c(cc32)OCCO4)s1 (stereo not drawn)	83.3	92.3	82.6	84.7	53.1
CNc1sc(C(=O)c2ccc(F)cc2)c(N)c1-c1nc2ccccc2s1	57.2	76.9	75.5	25.3*	5.7*
CCOc1cccc2cc(-c3nnc(NCc4ccco4)s3)c(=O)oc12	52.6	89.0	82.3	19.5*	3.7*
CCNC(=S)N/N=C(\C)c1ccc(N2CCOCC2)cc1	.	95.3	101.7	.	.
COc1ccc(-c2coc3cc(OC)cc(O)c3c2=O)cc1	99.0	88.2	77.8	111.3	87.8
CCOC(=O)c1sc(NC(=O)CSc2nccc(C)n2)c(C#N)c1C	94.7	5.4	11.0	89.0	7.2*
Cc1onc(-c2c(Cl)cccc2Cl)c1C(=O)N/N=C(\N)COc1ccc(Cl)cc1	.	9.1	5.9*	.	.
Cc1ccc(-n2nc(C)c(C3C(C#N)=C(N)OC4=C3C(=O)CCC4)c2Cl)cc1 (stereo not drawn)	91.7	.	.	90.5	50.7
COc1ccc(N(C(=O)c2cnccn2)C(C(=O)NC2CCCCC2)c2ccc(Cl)cc2)cc1 (stereo not drawn)	79.3	.	.	76.1	82.5
Cc1cc(NC(=O)CSc2nc3c(c(=O)n2-c2ccc(Br)cc2)SCC3)no1	49.1*	9.1	46.4	52.7	19.8*
CS(=O)(=O)Oc1ccccc1/C=C1/N=C(c2ccc(F)cc2)OC1=O	.	90.9	94.2	.	.
COc1ccc(NC2=NC(=S)N(c3ccccc3C)C23CCCCC3)cc1	.	101.0	94.7	.	.
O=C(COc1nc2ccccc2nc1N1CCOCC1)N1CCc2ccccc21	39.7*	53.5	37.1	75.7	35.6*
O=C(CSc1ncnc2c1nnn2-c1ccc(F)cc1)NCC1CCCO1 (stereo not drawn)	97.5	28.2	5.8*	90.1	48.9

Screens (PubChem BioAssay)
